Bioassay records from PubChem.
KDM4C inh – blocks human GASC-1 (KDM4C) demethylase activity; 0.15% of 96,000 active; AID 720574; inhibition, % at 12.5 µM; GST-KDM4C 2-372, H3K9me3 peptide, LANCE TR-FRET;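 active means mean replicate inhibition above about 25%, with at least 55% of replicates also reaching it, limit read from the data, passing the limit was not always enough; inconclusive means only one of those two conditions met; inactive means neither condition met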
Target sequence (Q9H3R0 2-372 limits assumed): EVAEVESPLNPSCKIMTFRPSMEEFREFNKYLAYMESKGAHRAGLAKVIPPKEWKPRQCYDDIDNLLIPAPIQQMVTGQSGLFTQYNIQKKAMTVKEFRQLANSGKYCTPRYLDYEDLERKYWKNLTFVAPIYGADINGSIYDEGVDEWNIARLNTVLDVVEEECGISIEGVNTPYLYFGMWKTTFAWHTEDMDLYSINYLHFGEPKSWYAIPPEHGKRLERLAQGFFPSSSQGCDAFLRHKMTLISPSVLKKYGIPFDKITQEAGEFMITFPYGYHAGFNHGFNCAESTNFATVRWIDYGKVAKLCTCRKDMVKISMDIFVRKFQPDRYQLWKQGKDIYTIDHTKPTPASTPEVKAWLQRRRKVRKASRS
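material = GST-tagged GASC-1 (JMJD2C) catalytic fragment, aa 2-372 | amount = enzyme final amount 10 nM | medium = HEPES buffer, pH 7.5, plus ascorbate | also added = H3K9me3 peptide substrate, Fe(II), 2-oxoglutarate | dosing = single dose | times = 30 min demethylation and 1 h detection at room temperature | detection = LANCE TR-FRET | read-out basis = Fall in 671/618 emission ratio as inhibition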
T cruzi growth-1 – blocks T. cruzi growth in NIH3T3 culture | T. cruzi beta-gal in NIH3T3, GalScreen luminescence, 90 h | inhibition, % at 8.34 µM | 5.9% of 77,000 active;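 active means mean inhibition above about 93%, with at least 55% of replicates each passing it, limit read from the data, passing the limit was not always enough; inconclusive means only one of those two conditions holds; inactive means neither condition holds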
IDH1 mut inh – IDH1 R132H (human) inhibition | O75874 | IDH1 R132H reductase, diaphorase/resazurin fluorescence, 60 min | inhibition, % at 10 µM | 0.18% of 70,000 active; in the data active means inhibition above about 34%; inconclusive means no clear call, values can overlap the other calls; inactive means below about 11%
T cruzi growth-2 – blocks T. cruzi growth in NIH3T3 host cells | T. cruzi beta-gal in NIH3T3, GalScreen luminescence, 90 h | inhibition, % at 8.35 µM | shares compounds with T cruzi growth-1 | AID 651739 | 72% of 5,600 active;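 active means mean replicate inhibition above about 95% and at least 55% of replicates individually reaching it, limit read from the data; inconclusive means only one of the two criteria is met; inactive means neither criterion is met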
T cruzi growth-3 – Trypanosoma cruzi proliferation inhibition; shares compounds with T cruzi growth-1; T. cruzi beta-gal in NIH3T3, GalScreen luminescence, 90 h; inhibition, % at 2.09 µM; 21% of 5,600 active;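 active means mean inhibition above about 95%, with at least 55% of replicates also reaching it, limit read from the data; inconclusive means meets just one of the two conditions; inactive means meets neither condition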
3T3 cytotox – NIH/3T3 (mouse) viability loss; NIH/3T3 viability, CellTiter-Glo ATP luminescence, 90 h; shares compounds with T cruzi growth-1; cytotoxicity (signal decrease), % at 8.35 µM; AID 651742; 14% of 5,600 active;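 active means mean signal decrease across replicates above about 35% based on untreated-well scatter, with enough replicates individually passing, limit read from the data; inconclusive means no rule stated though some were filed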
3T3 cytotox 2 – NIH/3T3 (mouse) viability loss; shares compounds with T cruzi growth-1; NIH/3T3 viability, CellTiter-Glo ATP luminescence, 90 h; inhibition, % at 24.9 µM; 56% of 5,600 active; AID 651744;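 active means mean loss of cell viability signal at or above a set limit, and enough replicates individually reaching it; inconclusive means meets only the mean limit or only the replicate share; inactive means meets neither condition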
A number is an active result; i = inactive; ? = inconclusive; nt = not tested or not shown. This is one part of a sample in which hits are shown more often than they occur.

SMILES | KDM4C inh | T cruzi growth-1 | IDH1 mut inh | T cruzi growth-2 | T cruzi growth-3 | 3T3 cytotox | 3T3 cytotox 2
CCc1cnc(N2[C@H](C#N)[C@H](c3ccccc3)[C@@H]2CO)s1 | i | i | nt | nt | nt | nt | nt
O=C(CN1C(=O)c2cccc3cccc1c23)Nc1ccc(S(=O)(=O)N2CCCC2)cc1 | nt | nt | i | nt | nt | nt | nt
Cc1ccc(S(=O)(=O)Nc2ccc3c(c2)C(=O)N([C@@H](C)CO)C[C@@H](C)[C@@H](CN(C)Cc2ccc(Cl)c(Cl)c2)O3)cc1 | i | 119 | nt | 107 | 107 | i | 103
C=C1C(=O)O[C@@H]2/C=C(\CO)CCC/C(C)=C/[C@H](O)C12 (some centres undefined) | nt | nt | i | nt | nt | nt | nt
C[C@@H]1CN([C@@H](C)CO)S(=O)(=O)c2ccc(C#CCC3CCCC3)cc2O[C@@H]1CN(C)C(=O)CC1CC1 | i | 120 | i | i | i | i | 107
CCOC(=O)c1ccc(NC(=O)CN2C(=O)COc3ccc(Cl)cc32)cc1 | nt | nt | i | nt | nt | nt | nt
C[C@H]1CN([C@@H](C)CO)C(=O)c2cc(C#CC3CC3)cnc2O[C@@H]1CN(C)C(=O)Cc1ccccn1 | i | i | i | nt | nt | nt | nt
O=C(C[C@H]1CC[C@H]2[C@@H](COC[C@@H](O)CN2Cc2cc(F)ccc2F)O1)N[C@@H]1CCN(Cc2ccccc2)C1 | i | 99 | nt | i | i | i | i
C[C@@H](NC(=O)[C@H]1[C@H](CO)[C@H]2Cn3c(cccc3=O)[C@@H]1N2Cc1ccccc1)c1ccccc1 | i | 101 | nt | i | i | i | i
O=C(Nc1ccc(-c2ccccc2)cc1)[C@H]1[C@H](CO)[C@H]2Cn3c(cccc3=O)[C@H]2N1CC1CCOCC1 | i | i | nt | nt | nt | nt | nt
C[C@@H]1CN([C@@H](C)CO)S(=O)(=O)c2ccc(-c3ccc(C#N)cc3)cc2O[C@H]1CN(C)Cc1cccc(F)c1 | i | nt | nt | nt | nt | nt | nt
O=C(C[C@H]1CC[C@H]2[C@@H](COC[C@H](O)CN2Cc2cccc(Cl)c2)O1)N1CCOCC1 | i | i | nt | nt | nt | nt | nt
C[C@H]1CN([C@@H](C)CO)S(=O)(=O)c2ccc(C#Cc3ccccn3)cc2O[C@@H]1CN(C)Cc1ccc(F)cc1 | i | 129.7 | i | 96.3 | i | 41.8 | 84.8
Cc1ccc(-c2cnc3c(c2)C(=O)N([C@H](C)CO)C[C@@H](C)[C@H](CN(C)CC2CCCCC2)O3)cc1 | i | i | i | nt | nt | nt | nt
CC(C)CC#Cc1ccc([C@H]2[C@@H](CO)N3C(=O)CN(C(=O)Cc4cccnc4)C[C@@H]23)cc1 | i | nt | nt | nt | nt | nt | nt
C[C@@H]1CCCCO[C@@H](CN(C)C(=O)C2CCCCC2)[C@@H](C)CN([C@@H](C)CO)C(=O)c2cc(NS(=O)(=O)c3ccc(Cl)cc3)ccc2O1 | i | i | i | nt | nt | nt | nt
O=C(C[C@@H]1CC[C@@H]2[C@H](COC[C@H](O)CN2C(=O)Nc2ccc(C(F)(F)F)cc2)O1)NC1Cc2ccccc2C1 | i | i | nt | nt | nt | nt | nt
C[C@@H]1CN([C@@H](C)CO)C(=O)c2cc(C#CC3CCCC3)cnc2O[C@@H]1CN(C)C(=O)Nc1ccccc1 | i | i | nt | nt | nt | nt | nt
COc1ccc(S(=O)(=O)Nc2cccc3c2O[C@@H](CN(C)Cc2ccc(C(=O)O)cc2)[C@H](C)CN([C@@H](C)CO)C3=O)cc1 | i | 105 | i | i | i | i | i
C[C@@H]1CCCCO[C@@H](CN(C)C(=O)Nc2ccc(C(F)(F)F)cc2)[C@H](C)CN([C@@H](C)CO)C(=O)c2cc(NS(=O)(=O)c3ccccc3)ccc2O1 | i | ? | nt | 96 | 113 | i | i
C[C@@H]1CN([C@@H](C)CO)C(=O)c2cc(/C=C/c3ccccc3)cnc2O[C@H]1CN(C)Cc1cccc(C(=O)O)c1 | i | i | i | nt | nt | nt | nt
C[C@H]1CCCCO[C@H](CN(C)Cc2ccc(C(=O)O)cc2)[C@@H](C)CN([C@@H](C)CO)C(=O)c2cc(NC(=O)Nc3cccc4ccccc34)ccc2O1 | i | i | i | nt | nt | nt | nt
CN1c2ccc(-c3ccc(F)cc3)cc2[C@@H]2[C@@H](CCN2C(=O)c2ccncc2)[C@H]1CO | i | i | nt | nt | nt | nt | nt
C[C@@H]1CN([C@H](C)CO)S(=O)(=O)c2ccc(-c3ccncc3)cc2O[C@H]1CN(C)Cc1ccccc1 | i | ? | i | 98 | 100 | 60 | 94
C[C@@H]1CCCCO[C@H](CN(C)C(=O)Nc2cccc3ccccc23)[C@@H](C)CN([C@H](C)CO)C(=O)c2cc(NC(=O)Nc3ccc(F)cc3)ccc2O1 | i | i | nt | nt | nt | nt | nt
